Values after ≈ are worked out from the molar mass of the structure shown. Active and inactive are the calls of the source. The rule behind the calls is not given here.
Experiments:
Format in all cases: functional
Staphylococcus aureus [1] = test: Antimicrobial activity against Staphylococcus aureus 2079 at 128 ug/disc at 35 degC after 24 hrs by agar-well diffusion assay; conditions: for zone of inhibition at 128 µg/disc: Staphylococcus aureus, 2079, 24 h, read-out: DIZ
Method in brief: (§1)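 Agar-well diffusion: 24 h bacterial cultures adjusted to 0.5 McFarland (1.5 × 10⁸ CFU/mL) and mixed into molten Mueller-Hinton agar before pouring. 6 mm wells punched and each filled with 50 µL of compound stock or control. Plates incubated 35 °C for 24 h. Zone of growth inhibition diameter measured with vernier caliper.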

Aspergillus niger [2] = test: Antimicrobial activity against Aspergillus niger 545 at 128 ug/disc at 37 degC after 24 to 72 hrs by agar-well diffusion assay; conditions: in the assay text read “disc diffusion assay” for “agar-well diffusion assay”
Method in brief: (§2)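 Potato dextrose agar base plates overlaid with seeded agar cooled to 40 °C and inoculated with spores from 10-day cultures, final 1 × 10⁶ spores/mL. Compounds dissolved in DMSO at 128 µg/mL and applied on 6 mm filter-paper discs placed on chilled seeded medium. Nystatin positive control, DMSO negative control. Incubation 24–72 h at 37 °C. Inhibition zone diameter read by vernier caliper.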

Aspergillus niger [3] = test: Antimicrobial activity against Aspergillus niger 545 at 35 degC after 48 hrs by CLSI method based antimicrobial assay
Method in brief: (§3)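 Broth microdilution following CLSI guidelines over 256 to 1 µg/mL. MIC90 is the lowest concentration completely inhibiting growth. For MFC, 0.1 mL from each tube spread on agar and CFU counted after 48 h at 35 °C; MFC is lowest concentration killing 99.9% of inoculum. MFC/MIC ratio calculated: […], ≤4 as fungicidal.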

Candida albicans [4] = test: Antimicrobial activity against Candida albicans 3471 at 128 ug/disc at 37 degC after 24 to 72 hrs by agar-well diffusion assay; conditions: for zone of inhibition at 128 µg/disc: read-out: DIZ; method in brief: as §2
Candida albicans [5] = test: Antimicrobial activity against Candida albicans 3471 at 35 degC after 48 hrs by CLSI method based antimicrobial assay; conditions: for MFC: read-out: MFC99.9; method in brief: as §3
Pseudomonas aeruginosa [6] = test: Antimicrobial activity against Pseudomonas aeruginosa 2036 at 128 ug/disc at 35 degC after 24 hrs by agar-well diffusion assay; conditions: for zone of inhibition at 128 µg/disc: Pseudomonas aeruginosa, 2036, 24 h, read-out: DIZ; method in brief: as §1
Escherichia coli [7] = test: Antimicrobial activity against Escherichia coli 2109 at 35 degC after 18 to 24 hrs by NCCLS method based antimicrobial assay; conditions: for MBC: read-out: MBC99.9
Pseudomonas aeruginosa [8] = test: Antimicrobial activity against Pseudomonas aeruginosa 2036 at 35 degC after 18 to 24 hrs by NCCLS method based antimicrobial assay; conditions: for MBC: read-out: MBC99.9
Staphylococcus aureus [9] = test: Antimicrobial activity against Staphylococcus aureus 2079 at 35 degC after 18 to 24 hrs by NCCLS method based antimicrobial assay; conditions: for MBC: read-out: MBC99.9
Bacillus subtilis [10] = test: Antimicrobial activity against Bacillus subtilis 2250 at 35 degC after 18 to 24 hrs by NCCLS method based antimicrobial assay; conditions: for MBC: read-out: MBC99.9
Candida albicans [11] = test: Ratio of MFC99.9 to MIC90 for Candida albicans 3471 at 35 degC after 48 hrs by CLSI method based antimicrobial assay; method in brief: as §3
Escherichia coli [12] = test: Antimicrobial activity against Escherichia coli 2109 at 128 ug/disc at 35 degC after 24 hrs by agar-well diffusion assay; conditions: for zone of inhibition at 128 µg/disc: Escherichia coli, 2109, 24 h, read-out: DIZ; method in brief: as §1
Bacillus subtilis [13] = test: Antimicrobial activity against Bacillus subtilis 2250 at 128 ug/disc at 35 degC after 24 hrs by agar-well diffusion assay; conditions: for zone of inhibition at 128 µg/disc: Bacillus subtilis, 2250, 24 h, read-out: DIZ; method in brief: as §1

Row | Compound | MIC (Aspergillus niger [3]) | MIC (Candida albicans [5]; Candida albicans, 3471, 48 h) [µg/mL] | MIC (Escherichia coli [7]) | MIC (Pseudomonas aeruginosa [8]) | MIC (Staphylococcus aureus [9]) | MIC (Bacillus subtilis [10]) | diameter of the inhibition zone (DIZ) (Aspergillus niger [2]) | MFC99.9 (Aspergillus niger [3]) | zone of inhibition at 128 µg/disc (Candida albicans [4]) [mm] | MFC (Candida albicans [5]; Candida albicans, 3471, 48 h) [µg/mL] | diameter of the inhibition zone (DIZ) (Pseudomonas aeruginosa [6]) | MBC99.9 (Escherichia coli [7]) | MBC99.9 (Pseudomonas aeruginosa [8]) | Ratio (Candida albicans [11]) | diameter of the inhibition zone (DIZ) (Staphylococcus aureus [1]) | MBC (Escherichia coli [7]) [µg/mL] | MBC99.9 (Staphylococcus aureus [9]) | MBC99.9 (Bacillus subtilis [10]) | zone of inhibition at 128 µg/disc (Escherichia coli [12]) [mm] | diameter of the inhibition zone (DIZ) (Bacillus subtilis [13]) | other results
1 | FC(F)(F)c1cc(/C(Cn2nnc3ccccc32)=N\Nc2nc(-c3cc(C(F)(F)F)cc(C(F)(F)F)c3)cs2)cc(C(F)(F)F)c1 | inactive | 128 (≈ 188 µM) | 128 µg/mL (≈ 188 µM) | inactive | inactive | inactive | inactive | inactive | 11.7 | 256 (≈ 375 µM) | inactive | – | inactive | 2 | inactive | 256 (≈ 375 µM) | inactive | inactive | 16.4 | inactive | –
2 | O=C(N[C@H](CO)[C@H](O)c1ccc([N+](=O)[O-])cc1)C(Cl)Cl [CHLORAMPHENICOL] | – | – | – | – | – | – | – | – | – | – | – | – | – | – | – | 32 (≈ 99 µM) | – | – | 27.6 | – | zone of inhibition at 128 µg/disc (Staphylococcus aureus [1]): 31.4 mm; zone of inhibition at 128 µg/disc (Pseudomonas aeruginosa [6]): 23.9 mm; MBC (Pseudomonas aeruginosa [8]): 32 µg/mL (≈ 99 µM); MBC (Staphylococcus aureus [9]): 32 µg/mL (≈ 99 µM); MBC (Bacillus subtilis [10]): 32 µg/mL (≈ 99 µM); zone of inhibition at 128 µg/disc (Bacillus subtilis [13]): 29.2 mm
3 | O=[N+]([O-])c1ccc(-c2csc(N/N=C(/Cn3nnc4ccccc43)c3cc(C(F)(F)F)cc(C(F)(F)F)c3)n2)cc1 | inactive | – | 128 µg/mL (≈ 216 µM) | inactive | inactive | inactive | inactive | inactive | – | – | inactive | – | inactive | – | inactive | 256 (≈ 433 µM) | inactive | inactive | 13.1 | inactive | diameter of the inhibition zone (DIZ) (Candida albicans [4]): inactive; MFC99.9 (Candida albicans [5]): inactive; MIC (Candida albicans [5]): inactive
4 | FC(F)(F)c1cc(-c2csc(N/N=C(/Cn3nnc4ccccc43)c3ccc(Cl)cc3)n2)cc(C(F)(F)F)c1 | – | 64 (≈ 110 µM) | 32 µg/mL (≈ 55.1 µM) | inactive | inactive | inactive | inactive | inactive | 13.7 | 128 (≈ 220 µM) | inactive | – | inactive | 2 | inactive | 64 (≈ 110 µM) | inactive | inactive | 21.1 | inactive | –
5 | FC(F)(F)c1cc(-c2csc(N/N=C(/Cn3nnc4ccccc43)c3ccc(Br)cc3)n2)cc(C(F)(F)F)c1 | inactive | – | inactive | inactive | 64 µg/mL (≈ 102 µM) | 64 µg/mL (≈ 102 µM) | inactive | inactive | – | – | inactive | inactive | inactive | – | – | – | – | – | – | – | zone of inhibition at 128 µg/disc (Staphylococcus aureus [1]): 22.1 mm; diameter of the inhibition zone (DIZ) (Candida albicans [4]): inactive; MFC99.9 (Candida albicans [5]): inactive; MIC (Candida albicans [5]): inactive; MBC (Staphylococcus aureus [9]): 64 µg/mL (≈ 102 µM); MBC (Bacillus subtilis [10]): 128 µg/mL (≈ 205 µM); diameter of the inhibition zone (DIZ) (Escherichia coli [12]): inactive; zone of inhibition at 128 µg/disc (Bacillus subtilis [13]): 20.3 mm
6 | FC(F)(F)c1cc(/C(Cn2nnc3ccccc32)=N\Nc2nc(-c3ccc(Br)cc3)cs2)cc(C(F)(F)F)c1 | inactive | – | inactive | 64 µg/mL (≈ 102 µM) | inactive | inactive | inactive | inactive | – | – | – | inactive | – | – | inactive | – | inactive | inactive | – | inactive | diameter of the inhibition zone (DIZ) (Candida albicans [4]): inactive; MFC99.9 (Candida albicans [5]): inactive; MIC (Candida albicans [5]): inactive; zone of inhibition at 128 µg/disc (Pseudomonas aeruginosa [6]): 15.6 mm; MBC (Pseudomonas aeruginosa [8]): 128 µg/mL (≈ 205 µM)

Further lines, with some results ahead:

Row | MIC (Aspergillus niger [3]) | MIC (Candida albicans [5]; Candida albicans, 3471, 48 h) [µg/mL] | MIC (Escherichia coli [7]) | MIC (Pseudomonas aeruginosa [8]) | MIC (Staphylococcus aureus [9]) | MIC (Bacillus subtilis [10]) | Compound | diameter of the inhibition zone (DIZ) (Aspergillus niger [2]) | MFC99.9 (Aspergillus niger [3]) | zone of inhibition at 128 µg/disc (Candida albicans [4]) [mm] | MFC (Candida albicans [5]; Candida albicans, 3471, 48 h) [µg/mL] | diameter of the inhibition zone (DIZ) (Pseudomonas aeruginosa [6]) | MBC99.9 (Escherichia coli [7]) | MBC99.9 (Pseudomonas aeruginosa [8]) | Ratio (Candida albicans [11]) | diameter of the inhibition zone (DIZ) (Staphylococcus aureus [1]) | MBC (Escherichia coli [7]) [µg/mL] | MBC99.9 (Staphylococcus aureus [9]) | MBC99.9 (Bacillus subtilis [10]) | zone of inhibition at 128 µg/disc (Escherichia coli [12]) [mm] | diameter of the inhibition zone (DIZ) (Bacillus subtilis [13]) | other results
7 | inactive | 32 (≈ 56.3 µM) | inactive | inactive | 32 µg/mL (≈ 56.3 µM) | 128 µg/mL (≈ 225 µM) | Brc1ccc(/C(Cn2nnc3ccccc32)=N\Nc2nc(-c3ccc(Br)cc3)cs2)cc1 | inactive | inactive | 18.1 | 64 (≈ 113 µM) | inactive | inactive | inactive | 2 | – | – | – | – | – | – | zone of inhibition at 128 µg/disc (Staphylococcus aureus [1]): 23.4 mm; MBC (Staphylococcus aureus [9]): 64 µg/mL (≈ 113 µM); MBC (Bacillus subtilis [10]): 256 µg/mL (≈ 450 µM); diameter of the inhibition zone (DIZ) (Escherichia coli [12]): inactive; zone of inhibition at 128 µg/disc (Bacillus subtilis [13]): 17.2 mm
8 | inactive | 128 (≈ 252 µM) | inactive | inactive | 64 µg/mL (≈ 126 µM) | 64 µg/mL (≈ 126 µM) | Fc1ccc(/C(Cn2nnc3ccccc32)=N\Nc2nc(-c3ccc(Br)cc3)cs2)cc1 | inactive | inactive | 14.7 | 256 (≈ 505 µM) | inactive | inactive | inactive | 2 | – | – | – | – | – | – | zone of inhibition at 128 µg/disc (Staphylococcus aureus [1]): 20.9 mm; MBC (Staphylococcus aureus [9]): 128 µg/mL (≈ 252 µM); MBC (Bacillus subtilis [10]): 128 µg/mL (≈ 252 µM); diameter of the inhibition zone (DIZ) (Escherichia coli [12]): inactive; zone of inhibition at 128 µg/disc (Bacillus subtilis [13]): 22.8 mm
9 | inactive | 32 (≈ 59.9 µM) | inactive | inactive | 64 µg/mL (≈ 120 µM) | 128 µg/mL (≈ 240 µM) | O=[N+]([O-])c1ccc(/C(Cn2nnc3ccccc32)=N\Nc2nc(-c3ccc(Br)cc3)cs2)cc1 | inactive | inactive | 17.3 | 64 (≈ 120 µM) | inactive | inactive | inactive | 2 | – | – | – | – | – | – | zone of inhibition at 128 µg/disc (Staphylococcus aureus [1]): 22.6 mm; MBC (Staphylococcus aureus [9]): 128 µg/mL (≈ 240 µM); MBC (Bacillus subtilis [10]): 256 µg/mL (≈ 479 µM); zone of inhibition at 128 µg/disc (Bacillus subtilis [13]): 15.3 mm
10 | inactive | – | 64 µg/mL (≈ 131 µM) | 64 µg/mL (≈ 131 µM) | inactive | inactive | O=[N+]([O-])c1ccc(/C(Cn2nnc3ccccc32)=N\Nc2nc(-c3ccc(Cl)cc3)cs2)cc1 | inactive | inactive | – | – | – | – | – | – | inactive | 128 (≈ 261 µM) | inactive | inactive | 18.7 | inactive | diameter of the inhibition zone (DIZ) (Candida albicans [4]): inactive; MFC99.9 (Candida albicans [5]): inactive; MIC (Candida albicans [5]): inactive; zone of inhibition at 128 µg/disc (Pseudomonas aeruginosa [6]): 16.7 mm; MBC (Pseudomonas aeruginosa [8]): 128 µg/mL (≈ 261 µM)
11 | inactive | 64 (≈ 128 µM) | 128 µg/mL (≈ 256 µM) | inactive | inactive | inactive | O=[N+]([O-])c1ccc(/C(Cn2nnc3ccccc32)=N\Nc2nc(-c3ccc([N+](=O)[O-])cc3)cs2)cc1 | inactive | inactive | 14.3 | 128 (≈ 256 µM) | inactive | – | inactive | 2 | inactive | 256 (≈ 511 µM) | inactive | inactive | 17.5 | inactive | –
12 | inactive | – | inactive | 128 µg/mL (≈ 240 µM) | inactive | inactive | O=[N+]([O-])c1ccc(-c2csc(N/N=C(/Cn3nnc4ccccc43)c3ccc(Br)cc3)n2)cc1 | inactive | inactive | – | – | – | inactive | – | – | inactive | – | inactive | inactive | – | inactive | diameter of the inhibition zone (DIZ) (Candida albicans [4]): inactive; MFC99.9 (Candida albicans [5]): inactive; MIC (Candida albicans [5]): inactive; zone of inhibition at 128 µg/disc (Pseudomonas aeruginosa [6]): 13.2 mm; MBC (Pseudomonas aeruginosa [8]): 256 µg/mL (≈ 479 µM); diameter of the inhibition zone (DIZ) (Escherichia coli [12]): inactive
